In ChEMBL document CHEMBL4364301 (Eur J Med Chem, 2019):

Key:
[1] = test system: LNCaP; assay: Antiproliferative activity against human LNCAP cells assessed as T/C value at 1 x 10^-2 uM incubated for 96 hrs by propidium iodide based 2D monolayer assay; type: functional
Method in brief: (§1)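 Cells were kept in RPMI 1640 with 25 mM HEPES, 10% FCS and gentamicin at 37 °C under 5% CO2, and plated at 4,000-20,000 cells/well. After 24 h recovery, compound in medium or medium alone (control wells) was added at 10 half-log concentrations from 0.0032 to 100 µM, in triplicate, with at most 0.3% DMSO. After 96 h, wells were PBS-washed, stained with 7 µg/ml PI and 0.1% Triton X-100, and fluorescence read at 530/620 nm. IC50 came from a 4-parameter fit, geometric mean.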

[2] = test system: CWR22R; assay: Antiproliferative activity against human 22Rv1 cells assessed as T/C value at 3.2 x 10^-3 uM incubated for 96 hrs by propidium iodide based 2D monolayer assay; type: functional; method in brief: as §1
[3] = test system: LNCaP; assay: Antiproliferative activity against human LNCAP cells assessed as reduction in cell growth incubated for 96 hrs by propidium iodide based 2D monolayer assay; type: functional
Method in brief: as §1, with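 “After” for “Cells were kept in RPMI 1640 with 25 mM HEPES, 10% FCS and gentamicin at 37 °C under 5% CO2, and plated at 4,000-20,000 cells/well. After”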

[4] = test system: LNCaP; assay: Antiproliferative activity against human LNCAP cells assessed as T/C value at 3.2 x 10^-3 uM incubated for 96 hrs by propidium iodide based 2D monolayer assay; type: functional; method in brief: as §1
[5] = test system: LNCaP; assay: Antiproliferative activity against human LNCAP cells assessed as T/C value at 3.2 uM incubated for 96 hrs by propidium iodide based 2D monolayer assay; type: functional; method in brief: as §1
[6] = test system: VCaP; assay: Antiproliferative activity against human VCaP cells assessed as T/C value at 1 x 10^-1 uM incubated for 96 hrs by propidium iodide based 2D monolayer assay; type: functional; method in brief: as §1
[7] = test system: LNCaP; assay: Antiproliferative activity against human LNCAP cells assessed as T/C value at 1 uM incubated for 96 hrs by propidium iodide based 2D monolayer assay; type: functional; method in brief: as §1
[8] = test system: LNCaP; assay: Antiproliferative activity against human LNCAP cells assessed as T/C value at 1 x 10^2 uM incubated for 96 hrs by propidium iodide based 2D monolayer assay; type: functional; method in brief: as §1
[9] = test system: VCaP; assay: Antiproliferative activity against human VCaP cells assessed as T/C value at 3.2 x 10^-3 uM incubated for 96 hrs by propidium iodide based 2D monolayer assay; type: functional
Method in brief: (§2)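 VCaP cells in RPMI 1640 with 10% FCS at 37 °C, 5% CO2, seeded 4,000–20,000 cells/well and left 24 h before dosing. Compounds from DMSO stocks were diluted in half-log steps in medium, 10 concentrations 0.0032–100 μM, triplicate wells, max 0.3% DMSO. After 96 h, cells were washed, stained with 7 μg/ml propidium iodide plus 0.1% Triton X-100 for 1–2 h at room temperature, and fluorescence read at ex 530/em 620 nm.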

[10] = test system: VCaP; assay: Antiproliferative activity against human VCaP cells assessed as T/C value at 1 x 10^2 uM incubated for 96 hrs by propidium iodide based 2D monolayer assay; type: functional; method in brief: as §1
[11] = test system: DU-145; assay: Antiproliferative activity against human DU145 cells assessed as T/C value at 1 x 10^2 uM incubated for 96 hrs by propidium iodide based 2D monolayer assay; type: functional; method in brief: as §1
[12] = test system: LNCaP; assay: Antiproliferative activity against human LNCAP cells assessed as T/C value at 1 x 10^-1 uM incubated for 96 hrs by propidium iodide based 2D monolayer assay; type: functional; method in brief: as §1
[13] = test system: VCaP; assay: Antiproliferative activity against human VCaP cells assessed as T/C value at 3.2 x 10^1 uM incubated for 96 hrs by propidium iodide based 2D monolayer assay; type: functional; method in brief: as §2
[14] = test system: MCF7; assay: Antiproliferative activity against human MCF7 cells assessed as T/C value at 3.2 x 10^-2 uM incubated for 96 hrs by propidium iodide based 2D monolayer assay; type: functional
[15] = test system: MCF7; assay: Antiproliferative activity against human MCF7 cells assessed as T/C value at 1 x 10^2 uM incubated for 96 hrs by propidium iodide based 2D monolayer assay; type: functional
[16] = test system: MCF7; assay: Antiproliferative activity against human MCF7 cells assessed as T/C value at 3.2 x 10^-1 uM incubated for 96 hrs by propidium iodide based 2D monolayer assay; type: functional
[17] = test system: MCF7; assay: Antiproliferative activity against human MCF7 cells assessed as T/C value at 3.2 uM incubated for 96 hrs by propidium iodide based 2D monolayer assay; type: functional
[18] = test system: MCF7; assay: Antiproliferative activity against human MCF7 cells assessed as T/C value at 3.2 x 10^1 uM incubated for 96 hrs by propidium iodide based 2D monolayer assay; type: functional
[19] = test system: MCF7; assay: Antiproliferative activity against human MCF7 cells assessed as T/C value at 1 x 10^-1 uM incubated for 96 hrs by propidium iodide based 2D monolayer assay; type: functional
[20] = test system: MCF7; assay: Antiproliferative activity against human MCF7 cells assessed as T/C value at 1 uM incubated for 96 hrs by propidium iodide based 2D monolayer assay; type: functional
[21] = test system: MCF7; assay: Antiproliferative activity against human MCF7 cells assessed as T/C value at 1 x 10^-2 uM incubated for 96 hrs by propidium iodide based 2D monolayer assay; type: functional
[22] = Protein binding in plasma (unknown origin) at 5 uM by LC-MS/MS analysis; type: ADME, cell-free; settings: read-out: PPB (converted)
Method in brief: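 Compound at 5 μM final in 100% plasma was dialysed against pH 7.4 buffer by equilibrium dialysis at 37 °C. Both sides were quantified by LC-MS/MS, unbound fraction was calculated, and results are given as % bound from duplicate experiments.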

[23] = Metabolic stability in liver microsomes (unknown origin) assessed as intrinsic clearance per mg of protein at 3 uM measured upto 45 mins in presence of NADPH by LC-MS/MS analysis; type: ADME, Microsome; settings: read-out: CLH
Method in brief: (§3)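 Pooled liver microsomes at 0.5 mg/mL protein in 0.1 M phosphate buffer pH 7.4 were incubated with 3 μM compound (0.25% DMSO) at 37 °C. Reactions were started with 1 mM NADPH and sampled at 0, 5, 15, 30 and 45 min. A minus-NADPH control ran for 45 min. Reactions were quenched in methanol and analysed by LC-MS/MS to give CLint and t1/2.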

[24] = molecular target: hERG (KCNH2) (Homo sapiens, UniProt Q12809); assay: Inhibition of human ERG expressed in CHO cells at 25 uM by whole-cell voltage-clamp analysis relative to control; type: cell-based; settings: CHO cells expressing human ERG
Method in brief: (§4)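 CHO cells expressing hERG were held in Dulbecco's PBS with Ca/Mg, pH 7–7.2, at room temperature. Tail currents were recorded by automated whole-cell voltage clamp after 300 s exposure. […] Quinidine served as positive control and 0.25% DMSO buffer as negative control.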

[25] = molecular target: Voltage-gated inwardly rectifying potassium channel KCNH2 (Homo sapiens, UniProt Q12809); assay: Inhibition of human ERG expressed in CHO cells by whole-cell voltage-clamp analysis; type: cell-based; method in brief: as §4
[26] = Metabolic stability in liver microsomes (unknown origin) assessed as half life at 3 uM measured upto 45 mins in presence of NADPH by LC-MS/MS analysis; type: ADME, Microsome; method in brief: as §3

Sequence of Voltage-gated inwardly rectifying potassium channel KCNH2 (Q12809 whole entry): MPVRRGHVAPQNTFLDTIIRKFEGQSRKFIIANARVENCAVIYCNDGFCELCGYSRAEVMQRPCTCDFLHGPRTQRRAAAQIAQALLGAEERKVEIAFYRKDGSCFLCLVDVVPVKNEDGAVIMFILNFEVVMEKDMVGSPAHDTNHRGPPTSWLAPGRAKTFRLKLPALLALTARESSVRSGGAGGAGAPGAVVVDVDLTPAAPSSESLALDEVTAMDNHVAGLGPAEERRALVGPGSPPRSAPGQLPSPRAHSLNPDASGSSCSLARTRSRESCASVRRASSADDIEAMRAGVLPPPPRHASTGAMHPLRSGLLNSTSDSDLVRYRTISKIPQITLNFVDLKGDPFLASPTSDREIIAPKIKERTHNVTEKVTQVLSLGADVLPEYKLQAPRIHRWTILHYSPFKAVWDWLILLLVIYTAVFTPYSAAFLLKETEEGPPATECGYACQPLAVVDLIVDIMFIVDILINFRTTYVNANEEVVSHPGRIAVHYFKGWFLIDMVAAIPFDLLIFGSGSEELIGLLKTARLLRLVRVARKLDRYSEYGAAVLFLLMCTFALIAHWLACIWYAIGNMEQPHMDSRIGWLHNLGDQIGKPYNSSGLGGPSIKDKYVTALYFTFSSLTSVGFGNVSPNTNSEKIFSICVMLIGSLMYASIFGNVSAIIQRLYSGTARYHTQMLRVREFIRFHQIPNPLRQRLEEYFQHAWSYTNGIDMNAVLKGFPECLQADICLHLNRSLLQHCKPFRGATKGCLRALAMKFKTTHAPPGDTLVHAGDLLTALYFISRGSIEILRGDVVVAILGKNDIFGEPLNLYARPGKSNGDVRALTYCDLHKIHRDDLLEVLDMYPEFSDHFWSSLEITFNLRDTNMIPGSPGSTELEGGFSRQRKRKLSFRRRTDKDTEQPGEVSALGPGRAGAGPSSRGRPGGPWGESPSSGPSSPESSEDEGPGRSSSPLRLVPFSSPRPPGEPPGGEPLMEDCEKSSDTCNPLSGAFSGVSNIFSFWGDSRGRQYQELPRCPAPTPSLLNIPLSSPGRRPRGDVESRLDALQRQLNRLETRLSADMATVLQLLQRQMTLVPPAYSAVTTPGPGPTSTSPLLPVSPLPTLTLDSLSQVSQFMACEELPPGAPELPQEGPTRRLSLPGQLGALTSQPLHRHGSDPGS
Sequence of hERG (KCNH2) (Q12809 whole entry): as above

Structure (SMILES)	T/C [1]	T/C [2]	IC50 [3]	IC70 [3]	T/C [4]	T/C [5]	T/C [6]	T/C [7]	T/C [8]	T/C [9]	T/C [10]	T/C [11]	T/C [12]	T/C [13]	fraction unbound at 5 µM [22]	microsomal CLint at 3 µM [23]	inhibition at 25 µM [24]	IC50 [25]	half-life at 3 µM [26]	further results
CC1(C)C(=O)N(c2ccc(C#N)cc2C(F)(F)F)C(=S)N1c1cccc(S(F)(F)(F)(F)F)c1	91%	104%	4100 nM	19.9 µM	83%	54%	88%	79%	21%	106%	57%	83%	94%	57%						
CC1(C)C(=O)N(c2ccc(C#N)cc2C(F)(F)F)C(=S)N1c1ccc(S(F)(F)(F)(F)F)cc1	76%	106%	3000 nM	5.34 µM	76%	51%	103%	66%	7%	93%	47%	16%	77%	64%						
CC1(C)C(=O)N(c2cccc(S(F)(F)(F)(F)F)c2)C(=S)N1c1cccc(C(F)(F)F)c1	94%	94%	3400 nM	4.31 µM	92%	63%	80%	74%	22%	104%	60%	76%	91%	63%						
CC(O)(COc1ccc(C(F)(F)C(F)(F)F)cc1)C(=O)Nc1cc(C(F)(F)F)cc(C(F)(F)F)c1 (racemic)	94%	106%	2700 nM	3.04 µM	91%	25%	89%	93%	1%	76%	2%	-1%	96%	6%						T/C [14]: 112%; T/C [15]: 3%; T/C [16]: 118%; T/C [17]: 57%; T/C [18]: 3%; T/C [19]: 116%; T/C [20]: 115%; T/C [21]: 100%
CC(O)(COc1cccc(S(F)(F)(F)(F)F)c1)C(=O)Nc1cc(C(F)(F)F)cc(C(F)(F)F)c1 (racemic)	89%	107%	3000 nM	3.1 µM	88%	18%	92%	93%	2%	111%	6%	0%	98%	5%						
CC(O)(COc1ccc(S(F)(F)(F)(F)F)cc1)C(=O)Nc1cc(C(F)(F)F)cc(C(F)(F)F)c1 (racemic)	92%	102%	1900 nM	2.45 µM	92%	15%	107%	89%	1%	105%	6%	1%	100%	4%	0.091	3.08 µL/min/mg	13.4%	> 25 µM	450 min	
CC(O)(COc1cc(C(F)(F)F)cc(C(F)(F)F)c1)C(=O)Nc1cccc(S(F)(F)(F)(F)F)c1 (racemic)	96%	104%	2800 nM	3 µM	89%	17%	78%	101%	2%	97%	7%	0%	76%	4%						
CC(O)(COc1cccc(S(F)(F)(F)(F)F)c1)C(=O)Nc1ccc([N+](=O)[O-])c(C(F)(F)F)c1 (racemic)	94 - 104%	97 - 104%	3300 nM	4.37 to 5.15 µM	92 - 98%	54 - 71%	94 - 115%	84 - 93%	1 - 2%	103 - 109%	5 - 11%	1%	87 - 113%	2 - 4%	0.015	3.21 µL/min/mg	38.1%	> 25 µM	431 min	
CC(O)(COc1cc(C(F)(F)F)cc(C(F)(F)F)c1)C(=O)Nc1ccc(S(F)(F)(F)(F)F)cc1 (racemic)	88%	106%	2300 nM	2.97 µM	90%	26%	99%	90%	3%	101%	5%	1%	99%	6%						
CC(O)(COc1ccccc1C(F)(F)F)C(=O)Nc1ccc(S(F)(F)(F)(F)F)cc1 (racemic)	85 - 89%	101 - 106%	1200 nM		91 - 100%	2 - 7%	75 - 96%	25 - 60%	1 - 2%	97 - 98%	5 - 10%	1%	83 - 84%	3 - 11%	0.014	22 µL/min/mg	26.3%	> 25 µM	63.1 min	
